Test results from PubChem BioAssay AID1027 (Sanford-Burnham Center for Chemical Genomics, 2008).
The campaign covered roughly 200,000 compounds. Fewer than 10 were called active.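 Rule for the calls: active = luciferase activation factor, scaled between plate controls, of at least 2 with compound at 10 µM; inactive = the rest.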 A selection follows.

What follows are molecules tested against Luciferin 4-monooxygenase (Photinus pyralis) (UniProt P08659) (assay: FLuc activators, initial screening, artefact control for FLuc-dependent activation tests, biochemical, ATPlite luminescence (AID 1027)). Details: ATPlite luciferase biochemical, 10 min, at 10 µM, stronger effect = higher value, 0 = ATP-free wells, 1 = DMSO control.
Method in brief: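 System: cell-free luciferase reagent; medium: PBS as buffer for the ATP substrate; doses: test compounds dosed from 2 mM stocks in 100% DMSO; incubation: 10 min, room temperature; measured by: luminescence from luciferase reaction; read-out: luciferase activation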

Sequence of Luciferin 4-monooxygenase (Photinus pyralis) (P08659 whole entry, looked up): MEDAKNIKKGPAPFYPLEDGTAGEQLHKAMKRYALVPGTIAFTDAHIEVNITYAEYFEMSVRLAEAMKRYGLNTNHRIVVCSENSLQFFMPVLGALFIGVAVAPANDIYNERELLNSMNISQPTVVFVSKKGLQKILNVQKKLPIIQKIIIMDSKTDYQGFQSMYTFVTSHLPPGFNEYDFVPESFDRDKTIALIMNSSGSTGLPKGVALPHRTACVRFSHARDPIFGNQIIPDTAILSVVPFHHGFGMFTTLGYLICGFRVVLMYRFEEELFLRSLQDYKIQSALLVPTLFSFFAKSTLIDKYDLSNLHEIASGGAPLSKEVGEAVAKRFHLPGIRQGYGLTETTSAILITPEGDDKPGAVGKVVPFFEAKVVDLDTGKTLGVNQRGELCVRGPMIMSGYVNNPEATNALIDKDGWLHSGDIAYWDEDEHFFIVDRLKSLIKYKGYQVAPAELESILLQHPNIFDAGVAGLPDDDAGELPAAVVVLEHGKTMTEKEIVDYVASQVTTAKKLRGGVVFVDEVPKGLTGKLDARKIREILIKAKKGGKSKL

Activation factor, inactive:
Clc1ccc(-c2csc(-c3ccncc3)n2)cc1 0.9
COCCNC(=S)Nc1cc(S(=O)(=O)N2CCOCC2)ccc1N1CCCCC1 1
CC(C)OCCCNC(=O)c1ccc(C2SCC(=O)N2Cc2ccco2)cc1 (centres undefined) 1
COc1cccc(-n2c(=S)[nH]c3c(oc4ccccc43)c2=O)c1 1
CCc1cc(CNC(=O)CC2C(=O)NCCN2CC2CCCCC2)on1 (centres undefined) 1.1
CCCCOC(=O)c1ccc(NC(c2ccc(C)cc2)P(=O)(OC)OC)cc1 (centres undefined) 1
CC1=C(C(=O)Nc2cc(C)ccn2)C(c2cnn(C)c2)C2=C(CC(c3ccccc3)CC2=O)N1 (centres undefined) 1.1
COc1cc(NC(=O)CSc2nnc3ccc(-c4ccncc4)nn23)cc(OC)c1 1
COc1ccc(CN2CCNC(=O)C2CC(=O)N(C)Cc2ccccn2)cc1OC (centres undefined) 1
Cc1cc(C(=O)N/N=C\C(Br)=C\c2ccccc2)c(C)o1 0.8
O=C(Cn1nnc2ccccc2c1=O)NCc1ccc(Cl)cc1 1
O=C1CCCN1CCCNC(=S)Nc1ccc(F)c(Cl)c1 1
Cc1c(CN2CCCC(C(=O)c3cccc(Cl)c3)C2)c(=O)n(-c2ccccc2)n1C (centres undefined) 1
Cc1ccc(-c2csc(NC(=O)Cn3[nH]c(=O)c4ccccc4c3=O)n2)cc1 1
CC[n+]1c(C)n(-c2ccccc2)c2ccc(NC(C)=O)cc21 1
O=S(=O)(c1ccccc1)c1nc(-c2ccccc2F)oc1NCc1cccnc1 1.1
C/C(=N\NC(=S)NCc1ccccc1)c1ccc(Cl)cc1 1
CCCc1cc(-c2nc(-c3ccc(C)cc3)cs2)ccn1 1
CSCC[C@H](NC(=O)OC(C)(C)C)C(=O)N/N=C/c1cc2ccc(C)cc2nc1Cl 1.1
CCOC(=O)c1[nH]c2c(c1-c1ccccc1)C(=O)CC(c1ccc(Cl)cc1)C2 (centres undefined) 1
Cc1ccc(-n2ncc3c(=O)n(-c4ccc(C)c(C)c4)c(-c4ccco4)nc32)cc1 1
COc1cc(NC(=O)COC(=O)CSc2ccc3ccccc3c2)c(C)cc1[N+](=O)[O-] 1.1
CNC(=O)c1[nH]cnc1C(=O)N[C@@H](CC(C)C)C(=O)OCc1ccccc1 1.1
CCN(CCCNC(=O)CCn1c(=O)[nH]c2ccsc2c1=O)c1ccccc1 1
CCc1ccc(C2C(C#N)=C(N)N(N(C)C)C3=C2C(=O)CCC3)s1 (centres undefined) 1
O=C(CCCNS(=O)(=O)c1cccc2nsnc12)NCCN1CCN(c2ccccc2F)CC1 1.1
Cc1ccc(NC(=O)CSc2nc(CSc3ccc(C)cc3)cc(=O)[nH]2)cc1 0.9
Cc1cccc(N2CCN(C(=O)c3cnn4c(C(F)F)cc(-c5ccccc5)nc34)CC2)c1C 1
Cc1ccc(NC(=O)CN2CCCCC2)c2c1CC(C)(C)O2 1
CC[C@H](C)[C@@H](C(=O)N1CCNCC1)n1cc([C@@H](N)Cc2ccc(O)cc2)nn1 1.1
CCN(CC)CCNc1nc(-c2ccc(OC(F)F)cc2)c(C)s1 1
CNC(=O)/C(C#N)=C/c1c(F)cccc1Cl 1
Clc1ccc(-c2cc(C3CCNCC3)[nH]n2)c(Cl)c1 1
COc1ccc(C2=NN(c3nc4ccccc4s3)C(=O)C2)cc1 0.4
CCO[C@H]1OC(C(=O)N2CCCCCCC2)=C[C@@H](c2ccc(C(F)(F)F)cc2)[C@@H]1CCCO 1.1
Cc1nn(Cc2ccc(F)cc2)c(C)c1NC(=O)c1cccnc1Cl 1.1
O=C(CCN1C(=O)c2ccccc2C1=O)C1=NN[C@@H]2C(=O)N(c3ccc(F)cc3)C(=O)[C@H]12 1
CCOc1ccc(-c2ccc(SCC(=O)N3CCOCC3)nn2)cc1 0.2
Cc1scc(C(=O)NNC(=S)NCC(C)C)c1C 1
CCCn1nc(C(=O)N2CCCc3ccccc32)c2ccccc2c1=O 1.1
Cc1ccc2cc(CCNC(=O)c3ccc4c(c3)OCO4)c(=O)[nH]c2c1 1.1
COc1ccc2oc(=O)c(C(=O)NCc3ccccn3)cc2c1 0.9
Cc1ccc2c(c1)C1CN(C)CCC1N2C(=O)c1ccccc1NS(=O)(=O)c1ccc(F)cc1C (centres undefined) 1.1
CCOc1ccc(CCNC(=O)C2=C(C)C(=O)OC23CCC(C)CC3)cc1OCC (centres undefined) 1.1
COc1ccc(NS(=O)(=O)c2ccc(O)c(C(=O)OCC(=O)NC3CCCCC3)c2)cc1 1.1
Cc1cccc(N=Nc2c(O)[nH]c3ccc(F)cc23)c1 0.9
NC1=NC(=O)C(Cc2cccc(Cl)c2)S1 (centres undefined) 1
CN(C)c1ccnc(Nc2ccc(F)cc2)c1C#N 1
COc1ccc(NC(=O)N2CCCC(c3nc(-c4ccc(F)cc4)no3)C2)cc1 (centres undefined) 1
CN1CCN(c2ccc(NC(=O)c3ccc4c(c3)[nH]c(=O)n4Cc3ccc(F)cc3)cc2)CC1 1
COc1ccc(NC(=O)CN2C(=O)C(c3ccccc3)=NC23CCCCCC3)cc1OC 1
CC(NC(=O)COC(=O)c1ccc(Cl)cc1O)c1ccc(F)cc1 (centres undefined) 1
CCOc1cccc(OCCCOc2cccc3cccnc23)c1 1
S=c1[nH]nc(NCCc2ccccc2)s1 0.9
COc1ccc(C(=O)N2CCC(C(=O)Nc3ccc(C)cc3)CC2)cc1 1
COc1cccc(/C=C2\SC(=N)N(c3ccc(F)cc3)C2=O)c1 1.1
O=[N+]([O-])/C(N=Nc1ccccc1)=N\Nc1ccccc1 1.1
COc1ccc(CC(=O)N[C@@H](CCSC)c2nc3ccccc3[nH]2)cc1 1.1
O=C(NCc1ccccn1)c1cc(Br)ccc1Cl 1
CC1CCN(c2ccc(C(=O)Nc3nnc(C4CC4)s3)cc2[N+](=O)[O-])CC1 1
Cc1cccc(N2C(=O)CC(SC(N)=Nc3ccccc3)C2=O)c1 (centres undefined) 1.1
COc1cc(/C=C/CO)cc(OC)c1O[C@@H]1O[C@H](CO)[C@@H](O)[C@H](O)[C@H]1O 1
Cc1ccc2[nH]cc(CCCN3C(=O)c4ccccc4C3=O)c2c1 1
COc1ccc(NC(=O)C(NC(C)=O)C(=O)NCc2ccccc2Cl)cc1 (centres undefined) 1
CC(OC(=O)CCc1nc(=O)c2ccccc2n1C)C(=O)NCc1ccc2c(c1)OCO2 (centres undefined) 1.1
CO/N=C(\N)c1ccc([N+](=O)[O-])cc1 1.1
Cc1ccc(CCCOC(=O)C[N+]2(C)CCCCC2)cc1 1
O=C(Cc1ccccc1)Nc1cccc(C(=O)N/N=C/c2ccco2)c1 0.9
Cc1ccc(CSc2nc3[nH]ncc3c(=O)[nH]2)cc1 0.6
COc1ccccc1NC(=O)C[n+]1ccccc1 1
COc1cc(C(=O)N2C(=O)c3cccc(N)c3C2=O)cc(OC)c1OC 1
CCOC(=O)C1CCCN(C(=O)c2cccc(S(=O)(=O)N3CCOCC3)c2)C1 (centres undefined) 1
COc1cccc(NC(=O)C(Sc2nc3ccccc3c(=O)n2CC(C)C)c2ccccc2)c1 (centres undefined) 1
Cc1cs/c(=N\N=C\c2ccc(O)cc2)n1Cc1ccco1 1
